The source made the active and inactive calls. The rule behind the calls is not given here.
Tests used:
[1] = tested on: Rattus norvegicus; assay: Antiinflammatory activity in rat assessed as reduction of carrageenan-induced paw oedema at 0.15 mmol/kg, ip administered 5 mins before carrageenan challenge measured after 3.5 hrs; type: functional
Outline: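 Rat carrageenan-induced paw oedema; compounds given ip at 0.15 mmol/kg body weight. Result expressed as percent inhibition of oedema relative to controls; mean of 6–8 animals; significance by Student's t test.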

[2] = Antioxidant activity assessed as DPPH radical scavenging activity at 0.2 mM after 30 mins; type: physicochemical; settings: 0.5 h, 200 µM
[3] = tested on: Rattus norvegicus; assay: Antidyslipidemic activity in rat Triton-WR1339-induced hyperlipidemic model assessed as reduction of plasma total cholesterol level at 0.15 mmol/kg, ip after 24 hrs; type: functional; set-up: scale not given: the % may be the effect or the level left
Outline: (§1)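 Hyperlipidemia induced in rats by tyloxapol 200 mg/kg ip; compounds given ip at 150 μmol/kg. Serum total cholesterol, triglycerides and LDL-cholesterol compared with hyperlipidemic controls. Groups of six to eight rats; significance by Student's t test.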

[4] = tested on: Liver; assay: Antioxidant activity in rat hepatic microsomal membrane assessed as inhibition of ferrous ascorbate-induced lipid peroxidation after 45 mins by spectrophotometric analysis; type: functional, cell membranes
[5] = tested on: Rattus norvegicus; assay: Antidyslipidemic activity in rat Triton-WR1339-induced hyperlipidemic model assessed as reduction of plasma triglyceride level at 0.15 mmol/kg, ip after 24 hrs; type: functional; set-up: scale not given: the % may be the effect or the level left; outline: as §1
[6] = tested on: Rattus norvegicus; assay: Antidyslipidemic activity in rat Triton-WR1339-induced hyperlipidemic model assessed as reduction of plasma low density lipoprotein cholesterol level at 0.15 mmol/kg, ip after 24 hrs; type: functional; set-up: scale not given: the % may be the effect or the level left; outline: as §1
[7] = tested on: Glycine max; assay: Competitive inhibition of soybean lipoxygenase 1 mM of sodium linoleate assessed as reduction of 13-hydroperoxylinoleic acid formation up to 7 mins
Outline: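 Soybean lipoxygenase run with linoleic acid at 1 mM, above the saturating substrate concentration, under the same conditions as the standard inhibition assay, to test for competitive inhibition.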

[8] = Inhibition of soybean lipoxygenase assessed as reduction in conversion of sodium linoleate to 13-hydroperoxylinoleic acid up to 7 mins; set-up: species or system Glycine max
[9] = tested on: Rattus norvegicus; assay: Antiinflammatory activity in rat assessed as reduction of carrageenan-induced paw oedema at 0.30 mmol/kg, ip administered 5 mins before carrageenan challenge measured after 3.5 hrs; type: functional

Compound | inhibition in vivo at 150 µmol/kg [1] [%] | Activity [2] | Activity [3] [%] | inhibition [4] | Activity [5] [%] | Activity [6] [%] | inhibition [7] | IC50 [8] [µM] | inhibition in vivo at 300 µmol/kg [9] [%]
COc1ccc2cc([C@H](C)C(=O)O)ccc2c1 [NAPROXEN] | 11 | – | – | – | – | – | – | – | –
CC(C)Cc1ccc(C(C)C(=O)OC/C=C/c2ccccc2)cc1 (stereo unspecified) | 46 | Not Active | 53.3 | inactive | 77.5 | 75 | inactive | 6.7 | 68
Cc1cccc(Nc2ccccc2C(=O)OC/C=C/c2ccccc2)c1C | 62 | Not Active | – | inactive | – | – | inactive | 38 | –
O=C(CCCCC1CCSS1)OC/C=C/c1ccccc1 (stereo unspecified) | 48 | Not Active | – | inactive | – | – | inactive | 11.3 | 57
COc1ccc2cc([C@H](C)C(=O)OC/C=C/c3ccccc3)ccc2c1 | 60 | Not Active | – | inactive | – | – | inactive | 40.5 | –
O=C(OC/C=C/c1ccccc1)c1ccccc1Nc1cccc(C(F)(F)F)c1 | 48 | Not Active | 48.4 | inactive | 50.1 | 65.1 | inactive | 9 | –
OC/C=C/c1ccccc1 [CINNAMIC ALCOHOL] | 13 | – | – | – | – | – | – | 250 | –
CC(Cc1ccc(O)c(O)c1)C(C)Cc1ccc(O)c(O)c1 (stereo unspecified) [NORDIHYDROGUAIARETIC ACID] | – | – | – | – | – | – | – | 1.3 | –
Cc1c(Cl)cccc1Nc1ccccc1C(=O)O [TOLFENAMIC ACID] | 24 | – | – | – | – | – | – | – | –
Cc1c(Cl)cccc1Nc1ccccc1C(=O)OC/C=C/c1ccccc1 | 42 | Not Active | – | inactive | – | – | inactive | 9.6 | –
Cc1cccc(Nc2ccccc2C(=O)O)c1C [MEFENAMIC ACID] | 44 | – | – | – | – | – | – | – | –
O=C(Cc1ccccc1Nc1c(Cl)cccc1Cl)OC/C=C/c1ccccc1 | 53 | Not Active | 78.4 | inactive | 71.6 | 76.8 | inactive | 78 | –
O=C(O)c1ccccc1Nc1cccc(C(F)(F)F)c1 [FLUFENAMIC ACID] | 19 | – | – | – | – | – | – | – | –
O=C(Cc1c[nH]c2ccccc12)OC/C=C/c1ccccc1 | 33 | Not Active | – | inactive | – | – | inactive | 116 | –
CC(C)Cc1ccc(C(C)C(=O)O)cc1 (stereo unspecified) [IBUPROFEN] | 36 | – | – | – | – | – | – | – | –
COc1ccc2c(c1)c(CC(=O)O)c(C)n2C(=O)c1ccc(Cl)cc1 [INDOMETHACIN] | 42 | – | – | – | – | – | – | – | –
CC(C(=O)OC/C=C/c1ccccc1)c1cccc(C(=O)c2ccccc2)c1 (stereo unspecified) | 55 | Not Active | – | inactive | – | – | inactive | 22.5 | –
O=C(O)Cc1ccccc1Nc1c(Cl)cccc1Cl [DICLOFENAC] | 37 | – | – | – | – | – | – | – | –
COc1ccc2c(c1)c(CC(=O)OC/C=C/c1ccccc1)c(C)n2C(=O)c1ccc(Cl)cc1 | 56 | Not Active | – | inactive | – | – | inactive | 9 | –
